For nine compounds, MIC=>90 and Ratio results are on record in ChEMBL document CHEMBL4765447, “Design, synthesis and biological evaluation of diamino substituted cyclobut-3-ene-1,2-dione derivatives for the treatment of drug-resistant tuberculosis” (Eur J Med Chem, 2020).

Values after ≈ are worked out from the molar mass of the structure shown.

In test [1] the test system is Mycobacterium tuberculosis. The test is described as follows: Inhibition of ATP synthase in multi-drug resistant Mycobacterium tuberculosis clinical isolate 13946 assessed as reduction in bacterial growth incubated for 7 days by microplate alamar blue assay. Particulars: time 7.0 day. A digest of the protocol: (§1)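 Microplate alamar blue assay. Strains grown to late log phase in 7H9 broth with 0.2% glycerol, 0.05% Tween 80 and 10% ADC, then washed, filtered (8 µm) and frozen. Twofold compound dilutions with 2×10^5 CFU per well at 37 °C. On day 7, Tween 80 and alamar blue added; after 16–24 h, fluorescence read at 530/590 nm. MIC is the lowest concentration giving ≥90% fluorescence reduction versus bacterium-only controls.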
For orientation: Alamar Blue is a resazurin reagent that responds to reducing activity.

In test [2] the test system is Mycobacterium tuberculosis. The test is described as follows: Inhibition of ATP synthase in multi-drug resistant Mycobacterium tuberculosis clinical isolate 14862 assessed as reduction in bacterial growth incubated for 7 days by microplate alamar blue assay. As to conditions: time 7.0 day. An outline of the steps: as §1
Test [3] concerns Mycobacterium tuberculosis. In words: Inhibition of ATP synthase in bedaquiline-resistant Mycobacterium tuberculosis assessed as reduction in bacterial growth incubated for 7 days by microplate alamar blue assay. Particulars: time 7.0 day. A digest of the protocol: as §1
A short description of test [4]: Ratio of MIC for inhibition of ATP synthase in bedaquiline-resistant Mycobacterium tuberculosis to MIC for inhibition of ATP synthase in Mycobacterium tuberculosis H37Rv. An outline of the steps:
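Ratio of alamar-blue MIC against the bedaquiline-resistant strain to MIC against H37Rv, both measured in the 7-day microplate alamar blue assay.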

Regarding `Cc1cc(Nc2c(NCc3ccccn3)c(=O)c2=O)ccc1N1CCSCC1`, the MIC=>90 in test [1] came out at 0.257 µg/mL (≈ 0.651 µM); in test [2] it was 0.207 µg/mL (≈ 0.525 µM); in test [3], 4.85 µg/mL (≈ 12.3 µM). In test [4], the Ratio is 5.7.
Turning to `COc1nc2ccc(Br)cc2cc1[C@@H](c1ccccc1)[C@@](O)(CCN(C)C)c1cccc2ccccc12`, in test [3], the MIC=>90 came to 2.23 µg/mL (≈ 4.02 µM). The Ratio in test [4] is 62.
Regarding `NNC(=O)c1ccncc1`, the MIC=>90 was 2.26 µg/mL (≈ 16.5 µM) in test [1], over 10 µg/mL in test [2] and 0.052 µg/mL (≈ 0.379 µM) in test [3].
Regarding `O=c1c(NCc2ccccn2)c(-c2ccc(N3CCOCC3)cc2)c1=O`, the MIC=>90 stood at 0.107 µg/mL (≈ 0.306 µM) in test [1], 0.114 µg/mL (≈ 0.326 µM) in test [2] and 3.02 µg/mL (≈ 8.63 µM) in test [3]. Further, the Ratio in test [4] amounted to 14.9.
On to `O=c1c(NCc2ccccn2)c(Nc2ccc3c(c2)CCC3)c1=O`, for which the MIC=>90 in test [1] was 0.903 µg/mL (≈ 2.83 µM); in test [2], 0.94 µg/mL (≈ 2.94 µM).
`O=C1CCCc2cc(Nc3c(NCc4ccccn4)c(=O)c3=O)ccc21`: the results for the MIC=>90 in test [1] and in test [2] were 0.488 µg/mL (≈ 1.4 µM) and 0.895 µg/mL (≈ 2.58 µM), respectively.
For the compound `O=c1c(NCc2ccccn2)c(Nc2ccc3scnc3c2)c1=O`, the MIC=>90 turned out to be 3.53 µg/mL (≈ 10.5 µM) in test [1] and 3.37 µg/mL (≈ 10 µM) in test [2].
Regarding `O=c1c(NCc2ccccn2)c(Nc2ccc3c(c2)OCO3)c1=O`, the MIC=>90 is 0.47 µg/mL (≈ 1.45 µM) in test [1], 0.499 µg/mL (≈ 1.54 µM) in test [2] and 3.76 µg/mL (≈ 11.6 µM) in test [3]. In test [4], the Ratio was 7.5.
As to `CO[C@H]1/C=C/O[C@@]2(C)Oc3c(C)c(O)c4c(O)c(c(/C=N/N5CCN(C)CC5)c(O)c4c3C2=O)NC(=O)/C(C)=C\C=C\[C@H](C)[C@H](O)[C@@H](C)[C@@H](O)[C@@H](C)[C@H](OC(C)=O)[C@@H]1C`, the MIC=>90 was over 10 µg/mL in test [1] and 9.32 µg/mL (≈ 11.3 µM) in test [2].
